From ChEMBL document CHEMBL4765486, “Novel Nonsecosteroidal Vitamin D Receptor Modulator Combined with Gemcitabine Enhances Pancreatic Cancer Therapy through Remodeling of the Tumor Microenvironment” (J Med Chem, 2021)
The source made the active and inactive calls.

What was measured:
[1] = Cytotoxicity against rat LTC-14 cells assessed as reduction in cell proliferation incubated for 24 hrs by MTT assay; assay type: cell-based; conditions: LTC-14, 24 h
LTC-14 [2] = test: Inhibition of rat LTC-14 cells activation assessed decrease in TGF-beta1 induced Acta2 mRNA expression at 0.5 uM incubated for 24 hrs by q-PCR analysis; assay type: functional, cell-based
Procedure, shortened: (§1)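 Immortalized rat PSC line LTC-14, about 1×10^5 cells per well, was grown 24 h at 37 °C in 5% CO2. Cells then received compound (0.5 μM) plus TGF-β1 for 24 h; TGF-β1 is stated as 0.5 ng/mL in the text and 5 ng/mL in the methods. Col1a1 and Acta2 mRNA were measured by RT-qPCR. Mean ± SD versus TGF-β1 alone.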

[3] = target: T1, Vitamin D3 receptor (Homo sapiens) (UniProt P11473); test: Binding affinity to VDR (unknown origin) at 1 uM by fluorescence polarization assay relative to calcipotriol
T1 sequence (whole entry): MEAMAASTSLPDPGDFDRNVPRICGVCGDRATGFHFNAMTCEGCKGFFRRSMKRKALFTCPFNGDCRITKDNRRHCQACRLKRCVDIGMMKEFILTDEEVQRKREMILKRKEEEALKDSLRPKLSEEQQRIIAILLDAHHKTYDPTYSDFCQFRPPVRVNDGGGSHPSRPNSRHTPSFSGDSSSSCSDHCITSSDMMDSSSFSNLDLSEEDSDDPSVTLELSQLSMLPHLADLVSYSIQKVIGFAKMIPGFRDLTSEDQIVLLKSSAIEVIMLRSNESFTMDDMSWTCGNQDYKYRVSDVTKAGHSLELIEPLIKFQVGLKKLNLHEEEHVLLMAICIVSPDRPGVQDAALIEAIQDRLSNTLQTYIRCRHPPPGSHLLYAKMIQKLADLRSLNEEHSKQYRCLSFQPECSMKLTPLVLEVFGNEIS
Procedure, shortened: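 PolarScreen VDR competitor fluorescence polarization assay with compounds at 1 μM in triplicate. Read-out used 535 nm excitation and 590 nm emission filters.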

LTC-14 [4] = test: Inhibition of rat LTC-14 cell activation assessed decrease in TGF-beta1 induced Colla1 mRNA expression at 0.5 uM incubated for 24 hrs by q-PCR analysis; assay type: functional; procedure, shortened: as §1
LTC-14 [5] = test: Inhibition of rat LTC-14 cells activation assessed decrease in TGF-beta1 induced collagen 1 protein expression at 0.5 uM incubated for 24 hrs by Western blot analysis; assay type: functional, cell-based
Procedure, shortened: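 LTC-14 cells were treated for 24 h with compound (0.5 μM) plus TGF-β1 (0.5 ng/mL in the text, 5 ng/mL in the methods). Lysates were run on 10% SDS-PAGE, transferred to PVDF and probed with rabbit anti-collagen I, with β-actin as reference. Bands were quantified by densitometry versus TGF-β1 alone.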

Row | SMILES | RBA ([3]; filed as agonist) [%] | RBA [3] | IC50 [1] [µM] | inhibition (LTC-14 [2]) | inhibition (LTC-14 [4]) | inhibition (LTC-14 [5])
1 | CCn1c(C(=O)NCCCN2CCOCC2)ccc1C(CC)(CC)c1ccc(OCCC(C)(C)O)c(C)c1 | 63 |  | > 10 | Active | Active | Active
2 | CCn1c(C(=O)NCC2CCOCC2)ccc1C(CC)(CC)c1ccc(OCCC(C)(C)O)c(C)c1 | 77 |  | > 10 | Active | Active | Active
3 | CCN(CC)CCCNC(=O)c1cc(C(CC)(CC)c2ccc(OCCCCCC(O)(CC)CC)c(C)c2)cn1CC |  | 32% | > 10 | Active | Active | Active
4 | CCN(CC)CCCNC(=O)c1ccc(C(CC)(CC)c2ccc(OCCCCC(O)(CC)CC)c(C)c2)n1CC |  | inactive | > 10 | Active | Active | Active
5 | CCC(O)COc1ccc(C(CC)(CC)c2ccc(C(=O)NCCCN(CC)CC)n2CC)cc1C (stereo not given) |  | 28% | > 10 | Active | Active | Active
6 | CCN(CC)CCCNC(=O)c1ccc(C(CC)(CC)c2ccc(OCC(O)c3ccccc3)c(C)c2)n1CC (stereo not given) | 75 |  | > 10 | Active | Active | Active
7 | CCN(CC)CCCNC(=O)c1ccc(C(CC)(CC)c2ccc(OCCCCC(C)(C)O)c(C)c2)n1CC |  | 26% | > 10 | Active | Active | Active
8 | CCn1c(C(=O)NCCN2CCOCC2)ccc1C(CC)(CC)c1ccc(OCCC(C)(C)O)c(C)c1 |  | 18% | > 10 | Active | Active | Active
9 | CCn1cc(C(CC)(CC)c2ccc(OCC(C)O)c(C)c2)cc1C(=O)NCCN1CCOCC1 (stereo not given) |  | 36% | > 10 | Active | Active | Active
10 | CCN(CC)CCCNC(=O)c1cc(C(CC)(CC)c2ccc(OCCCC(C)(C)O)c(C)c2)cn1CC |  | 24% | > 10 | Active | Active | Active
11 | CCN(CC)CCCNC(=O)c1cc(C(CC)(CC)c2ccc(OCCC(C)(C)O)c(C)c2)cn1CC | 67 |  | > 10 | Active | Active | Active
12 | CCn1cc(C(CC)(CC)c2ccc(OCC(C)O)c(C)c2)cc1C(=O)NCCCN(CCO)CCO (stereo not given) | 70 |  | > 10 | Active | Active | Active
13 | CCn1cc(C(CC)(CC)c2ccc(OCC(C)O)c(C)c2)cc1C(=O)NCCCN1CCOCC1 (stereo not given) | 71 |  | > 10 | Active | Active | Active
14 | CCN(CC)CCCNC(=O)c1cc(C(CC)(CC)c2ccc(OCC(O)c3ccccc3)c(C)c2)cn1CC (stereo not given) | 59 |  | > 10 | Active | Active | Active
15 | CCN(CC)CCNC(=O)c1ccc(C(CC)(CC)c2ccc(OCCCC(O)(CC)CC)c(C)c2)n1CC |  | 38% | > 10 | Active | Active | Active
16 | CCN(CC)CCCNC(=O)c1ccc(C(CC)(CC)c2ccc(OCC(C)O)c(C)c2)n1CC (stereo not given) |  | 30% | > 10 | Active | Active | Active
17 | CCN(CC)CCNC(=O)c1cc(C(CC)(CC)c2ccc(OCCC(O)(CC)CC)c(C)c2)cn1CC | 80 |  | > 10 | Active | Active | Active
18 | CCN(CC)CCCNC(=O)c1cc(C(CC)(CC)c2ccc(OCCCCCC(C)(C)O)c(C)c2)cn1CC |  | inactive | > 10 | Active | Active | Active
19 | CCCC(O)(CCC)CCCCOc1ccc(C(CC)(CC)c2ccc(C(=O)NCCCN(CC)CC)n2CC)cc1C | 64 |  | > 10 | Active | Active | Active
20 | CCn1c(C(=O)NCCN(C)C)ccc1C(CC)(CC)c1ccc(OCCC(C)(C)O)c(C)c1 | 48 |  | > 10 | Active | Active | Active
21 | CCn1c(C(=O)NCCCN2CCN(C)CC2)ccc1C(CC)(CC)c1ccc(OCCC(C)(C)O)c(C)c1 | 54 |  | > 10 | Active | Active | Active

More lines, main results first:

Row | RBA ([3]; filed as agonist) [%] | RBA [3] | SMILES | IC50 [1] [µM] | inhibition (LTC-14 [2]) | inhibition (LTC-14 [4]) | inhibition (LTC-14 [5])
22 | 40 |  | CCN(CC)CCCNC(=O)c1cc(C(CC)(CC)c2ccc(OCC(O)C3CC3)c(C)c2)cn1CC (stereo not given) | > 10 | Active | Active | Active
23 | 67 |  | CCn1cc(C(CC)(CC)c2ccc(OCC(C)O)c(C)c2)cc1C(=O)NCC1CCOCC1 (stereo not given) | > 10 | Active | Active | Active
24 | 46 |  | CCN(CC)CCCNC(=O)c1cc(C(CC)(CC)c2ccc(OCCCC(O)(CC)CC)c(C)c2)cn1CC | > 10 | Active | Active | Active
25 | 60 |  | CCn1cc(C(CC)(CC)c2ccc(OCC(C)O)c(C)c2)cc1C(=O)NCC1CCCO1 (stereo not given) | > 10 | Active | Active | Active
26 | 41 |  | CCN(CC)CCNC(=O)c1cc(C(CC)(CC)c2ccc(OCCCCC(O)(CC)CC)c(C)c2)cn1CC | > 10 | Active | Active | Active
27 | 64 |  | CCC(O)COc1ccc(C(CC)(CC)c2cc(C(=O)NCCCN(CC)CC)n(CC)c2)cc1C (stereo not given) | > 10 | Active | Active | Active
28 |  | 33% | CCN(CC)CCCNC(=O)c1cc(C(CC)(CC)c2ccc(OCCCCC(C)(C)O)c(C)c2)cn1CC | > 10 | Active | Active | Active
29 |  | 33% | CCN(CC)CCCNC(=O)c1ccc(C(CC)(CC)c2ccc(OCCCC(C)(C)O)c(C)c2)n1CC | > 10 | Active | Active | Active
30 |  | 27% | CCN(CC)CCCNC(=O)c1cc(C(CC)(CC)c2ccc(OCCCCC(O)(CC)CC)c(C)c2)cn1CC | > 10 | Active | Active | Active
31 | 51 |  | CCN(CC)CCCNC(=O)c1cc(C(CC)(CC)c2ccc(OCCC(O)(CC)CC)c(C)c2)cn1CC | > 10 | Active | Active | Active
32 | 54 |  | CCCC(O)(CCC)CCOc1ccc(C(CC)(CC)c2ccc(C(=O)NCCCN(CC)CC)n2CC)cc1C | > 10 | Active | Active | Active
33 |  | inactive | CCN(CC)CCNC(=O)c1cc(C(CC)(CC)c2ccc(OCC(C)O)c(C)c2)cn1CC (stereo not given) | > 10 | Active | Active | Active
34 |  | 39% | CCN(CC)CCCNC(=O)c1ccc(C(CC)(CC)c2ccc(OCC(O)C3CC3)c(C)c2)n1CC (stereo not given) | > 10 | Active | Active | Active
35 |  | 31% | CCN(CC)CCNC(=O)c1cc(C(CC)(CC)c2ccc(OCCCC(O)(CC)CC)c(C)c2)cn1CC | > 10 | Active | Active | Active
36 | 70 |  | CCn1cc(C(CC)(CC)c2ccc(OCC(C)O)c(C)c2)cc1C(=O)NCCN(C)C (stereo not given) | > 10 | Active | Active | Active
